Reference: ChEMBL document CHEMBL1137660, “Molecular and biochemical characterization of the chromosome-encoded class A beta-lactamase BCL-1 from Bacillus clausii” (Antimicrob Agents Chemother, 2007)
In brackets after ≈: the same amount, converted by molar mass.

Columns and labels:
Format in all cases: functional
Shouchella clausii [1] = test: Antimicrobial activity against Bacillus clausii ATCC 21537 by agar-dilution technique
Escherichia coli [2] = test: Antimicrobial activity against Escherichia coli DH10B carrying pJIM2246 expressing Bacillus clausii NR beta-lactamase BCL1 by agar-dilution technique in presence of beta-lactamase inhibitor clavulanic acid; conditions: K-12 substr. DH10B
How it was run: (§1)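 MICs by agar dilution on Mueller-Hinton agar following CLSI recommendations. E. coli DH10B clone carries EcoRI-restricted B. clausii NR DNA in pJIM2246. BL21(DE3) carries blaBCL-1 in pET9a.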

Shouchella clausii [3] = test: Antimicrobial activity against Bacillus clausii NR expressing beta-lactamase BCL1 by agar-dilution technique
Escherichia coli [4] = test: Antimicrobial activity against Escherichia coli BL21(DE3) carrying pET9a expressing Bacillus clausii beta-lactamase BCL1 by agar-dilution technique in presence of beta-lactamase inhibitor clavulanic acid; how it was run: as §1
Shouchella clausii [5] = test: Antimicrobial activity against Bacillus clausii ATCC 21537 by agar-dilution technique in presence of beta-lactamase inhibitor clavulanic acid; how it was run: as §1
Escherichia coli [6] = test: Antimicrobial activity against Escherichia coli BL21(DE3) by agar-dilution technique; how it was run: as §1
Escherichia coli [7] = test: Antimicrobial activity against Escherichia coli DH10B by agar-dilution technique in presence of beta-lactamase inhibitor clavulanic acid; conditions: K-12 substr. DH10B; how it was run: as §1
Shouchella clausii [8] = test: Antimicrobial activity against Bacillus clausii NR expressing beta-lactamase BCL1 by agar-dilution technique in presence of beta-lactamase inhibitor clavulanic acid; how it was run: as §1
Escherichia coli [9] = test: Antimicrobial activity against Escherichia coli DH10B carrying pJIM2246 expressing Bacillus clausii NR beta-lactamase BCL1 by agar-dilution technique; conditions: K-12 substr. DH10B
Escherichia coli [10] = test: Antimicrobial activity against Escherichia coli BL21(DE3) carrying pET9a expressing Bacillus clausii beta-lactamase BCL1 by agar-dilution technique
Escherichia coli [11] = test: Antimicrobial activity against Escherichia coli DH10B by agar-dilution technique; conditions: K-12 substr. DH10B; how it was run: as §1
Escherichia coli [12] = test: Antimicrobial activity against Escherichia coli BL21(DE3) by agar-dilution technique in presence of beta-lactamase inhibitor clavulanic acid; how it was run: as §1
Escherichia coli [13] = test: Antimicrobial activity against Escherichia coli DH10B by agar-dilution technique in presence of beta-lactamase inhibitor Tazobactam; conditions: K-12 substr. DH10B; how it was run: as §1
Escherichia coli [14] = test: Antimicrobial activity against Escherichia coli BL21(DE3) carrying pET9a expressing Bacillus clausii beta-lactamase BCL1 by agar-dilution technique in presence of beta-lactamase inhibitor Tazobactam; how it was run: as §1
Shouchella clausii [15] = test: Antimicrobial activity against Bacillus clausii ATCC 21537 by agar-dilution technique in presence of beta-lactamase inhibitor Tazobactam; how it was run: as §1
Escherichia coli [16] = test: Antimicrobial activity against Escherichia coli DH10B carrying pJIM2246 expressing Bacillus clausii NR beta-lactamase BCL1 by agar-dilution technique in presence of beta-lactamase inhibitor Tazobactam; conditions: K-12 substr. DH10B; how it was run: as §1
Escherichia coli [17] = test: Antimicrobial activity against Escherichia coli BL21(DE3) by agar-dilution technique in presence of beta-lactamase inhibitor Tazobactam; how it was run: as §1
Shouchella clausii [18] = test: Antimicrobial activity against Bacillus clausii NR expressing beta-lactamase BCL1 by agar-dilution technique in presence of beta-lactamase inhibitor Tazobactam; how it was run: as §1

MIC (Shouchella clausii [1]) [µg/mL]	MIC (Shouchella clausii [3]) [µg/mL]	MIC (Escherichia coli [6]) [µg/mL]	MIC (Escherichia coli [9]) [µg/mL]	MIC (Escherichia coli [10]) [µg/mL]	MIC (Escherichia coli [11]) [µg/mL]	SMILES	further results
16 (≈ 35.1 µM)	16 (≈ 35.1 µM)	0.06 (≈ 0.132 µM)	0.12 (≈ 0.263 µM)	0.06 (≈ 0.132 µM)	0.06 (≈ 0.132 µM)	CO/N=C(\C(=O)N[C@@H]1C(=O)N2C(C(=O)O)=C(COC(C)=O)CS[C@H]12)c1csc(N)n1 [CEFOTAXIME]	MIC (Escherichia coli [2]): 0.06 µg/mL; MIC (Escherichia coli [4]): 0.06 µg/mL; MIC (Shouchella clausii [5]): 16 µg/mL; MIC (Escherichia coli [7]): 0.06 µg/mL; MIC (Shouchella clausii [8]): 16 µg/mL; MIC (Escherichia coli [12]): 0.06 µg/mL
		0.06 (≈ 0.108 µM)	0.06 (≈ 0.108 µM)	0.06 (≈ 0.108 µM)	0.06 (≈ 0.108 µM)	CO/N=C(\C(=O)N[C@@H]1C(=O)N2C(C(=O)O)=C(CSc3nc(=O)c(O)nn3C)CS[C@H]12)c1csc(N)n1 [CEFTRIAXONE]	
0.25 (≈ 0.48 µM)	64 (≈ 123 µM)	0.25 (≈ 0.48 µM)	0.25 (≈ 0.48 µM)	0.25 (≈ 0.48 µM)	0.25 (≈ 0.48 µM)	CO[C@@]1(NC(=O)C(C(=O)O)c2ccc(O)cc2)C(=O)N2C(C(=O)O)=C(CSc3nnnn3C)CO[C@@H]21 (some centres not stated) [MOXALACTAM]	
8 (≈ 20.2 µM)	8 (≈ 20.2 µM)	1 (≈ 2.52 µM)	64 (≈ 161 µM)	16 (≈ 40.4 µM)	4 (≈ 10.1 µM)	CC(=O)OCC1=C(C(=O)O)N2C(=O)[C@@H](NC(=O)Cc3cccs3)[C@H]2SC1 [CEPHALOTHIN]	
16 (≈ 37.4 µM)	32 (≈ 74.9 µM)	0.5 (≈ 1.17 µM)	16 (≈ 37.4 µM)	2 (≈ 4.68 µM)	8 (≈ 18.7 µM)	CO[C@@]1(NC(=O)Cc2cccs2)C(=O)N2C(C(=O)O)=C(COC(N)=O)CS[C@@H]21 [CEFOXITIN]	
1 (≈ 2.74 µM)	0.5 (≈ 1.37 µM)	1 (≈ 2.74 µM)			8 (≈ 21.9 µM)	CC1(C)S[C@@H]2[C@H](NC(=O)[C@H](N)c3ccc(O)cc3)C(=O)N2[C@H]1C(=O)O [AMOXICILLIN]	MIC (Escherichia coli [2]): 32 µg/mL; MIC (Escherichia coli [4]): 2 µg/mL; MIC (Shouchella clausii [5]; read-out: MIC): 120 µg/mL; MIC (Escherichia coli [7]): 4 µg/mL; MIC (Shouchella clausii [8]): 0.12 µg/mL; MIC (Escherichia coli [12]): 1 µg/mL
		0.06 (≈ 0.125 µM)				CO/N=C(\C(=O)N[C@@H]1C(=O)N2C(C(=O)[O-])=C(C[N+]3(C)CCCC3)CS[C@H]12)c1csc(N)n1	
0.5 (≈ 1.5 µM)	0.5 (≈ 1.5 µM)	2 (≈ 5.98 µM)			32 (≈ 95.7 µM)	CC1(C)S[C@@H]2[C@H](NC(=O)Cc3ccccc3)C(=O)N2[C@H]1C(=O)O [PENICILLIN G]	
		0.06 (≈ 0.117 µM)	0.12 (≈ 0.233 µM)	0.5 (≈ 0.972 µM)	0.06 (≈ 0.117 µM)	CO/N=C(\C(=O)N[C@@H]1C(=O)N2C(C(=O)[O-])=C(C[n+]3cccc4c3CCC4)CS[C@H]12)c1csc(N)n1 [CEFPIROME]	MIC (Escherichia coli [2]): 0.06 µg/mL; MIC (Escherichia coli [4]): 0.06 µg/mL; MIC (Shouchella clausii [5]): 8 µg/mL; MIC (Escherichia coli [7]): 0.06 µg/mL; MIC (Shouchella clausii [8]): 8 µg/mL; MIC (Escherichia coli [12]): 0.06 µg/mL
16 (≈ 30.9 µM)	16 (≈ 30.9 µM)	1 (≈ 1.93 µM)	8 (≈ 15.5 µM)	32 (≈ 61.8 µM)	4 (≈ 7.73 µM)	CCN1CCN(C(=O)N[C@@H](C(=O)N[C@@H]2C(=O)N3[C@@H]2SC(C)(C)[C@@H]3C(=O)O)c2ccccc2)C(=O)C1=O [PIPERACILLIN]	MIC (Escherichia coli [13]): 4 µg/mL; MIC (Escherichia coli [14]): 0.5 µg/mL; MIC (Shouchella clausii [15]): 8 µg/mL; MIC (Escherichia coli [16]): 2 µg/mL; MIC (Escherichia coli [17]): 0.5 µg/mL; MIC (Shouchella clausii [18]): 8 µg/mL
	0.25 (≈ 0.835 µM)					C[C@@H](O)[C@H]1C(=O)N2C(C(=O)O)=C(SCCNC=N)C[C@H]12 [IMIPENEM ANHYDROUS]	
8 (≈ 20.8 µM)	8 (≈ 20.8 µM)	1 (≈ 2.6 µM)			8 (≈ 20.8 µM)	CC1(C)S[C@@H]2[C@H](NC(=O)[C@H](C(=O)O)c3ccsc3)C(=O)N2[C@H]1C(=O)O [TICARCILLIN]	

SMILES	MIC (Shouchella clausii [1]) [µg/mL]	MIC (Shouchella clausii [3]) [µg/mL]	MIC (Escherichia coli [6]) [µg/mL]	MIC (Escherichia coli [9]) [µg/mL]	MIC (Escherichia coli [10]) [µg/mL]	MIC (Escherichia coli [11]) [µg/mL]	further results
O=C(Cc1cccs1)N[C@@H]1C(=O)N2C(C(=O)[O-])=C(C[n+]3ccccc3)CS[C@H]12 [CEPHALORIDINE]			0.06 (≈ 0.144 µM)	0.12 (≈ 0.289 µM)	0.06 (≈ 0.144 µM)	0.12 (≈ 0.289 µM)	
CC(C)(O/N=C(\C(=O)N[C@@H]1C(=O)N2C(C(=O)[O-])=C(C[n+]3ccccc3)CS[C@H]12)c1csc(N)n1)C(=O)O [CEFTAZIDIME]			0.06 (≈ 0.11 µM)	0.5 (≈ 0.915 µM)	0.12 (≈ 0.22 µM)	0.12 (≈ 0.22 µM)	MIC (Escherichia coli [2]): 0.5 µg/mL; MIC (Escherichia coli [4]): 0.06 µg/mL; MIC (Escherichia coli [7]): 0.12 µg/mL; MIC (Escherichia coli [12]): 0.06 µg/mL
CO/N=C(\C(=O)N[C@@H]1C(=O)N2C(C(=O)O)=C(COC(N)=O)CS[C@H]12)c1ccco1 [CEFUROXIME]			0.5 (≈ 1.18 µM)	16 (≈ 37.7 µM)	2 (≈ 4.71 µM)	8 (≈ 18.9 µM)	
